Experimental data reported in ChEMBL document CHEMBL1130289, “Polyanion inhibitors of human immunodeficiency virus and other viruses. 5. Telomerized anionic surfactants derived from amino acids” (J Med Chem, 1997).

Tests used:
[1] = system: Semliki Forest virus; experiment: Concentration required to inhibit forest induced cytopathicity in Vero cells by 50%; assay type: functional, organism-based
How it was run: (§1)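 Virus was added to the cell monolayers in the presence of compound. Incubation continued until the viral cytopathic effect was scored. IC50 is the concentration that reduced virus-induced cytopathicity by 50%.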

[2] = system: Tacaribe virus; experiment: Concentration required to inhibit Tacaribe induced cytopathicity in Vero cells by 50%; assay type: functional, cell-based; details: Mammarenavirus tacaribeense
[3] = system: Human alphaherpesvirus 1; experiment: Concentration required to inhibit HSV-1(KOS) induced cytopathicity in E6SM cells by 50%; details: Human alphaherpesvirus 1, E6SM
[4] = system: CEM-4; experiment: Cytotoxic concentration required to reduce the viability of uninfected cells by 50% after 5 days of incubation in the presence on CEM-4 cells.; assay type: functional; details: Homo sapiens, CEM-4, 120 h
How it was run: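 Uninfected CEM-4 cells were incubated with compound for 5 days. CC50 is the concentration that reduced viability by 50%. Values average at least two separate experiments.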

[5] = system: Human immunodeficiency virus 2; experiment: Concentration required to inhibit HIV-2 induced cytopathicity in MT-4 cells by 50%; assay type: functional, organism-based; details: Human immunodeficiency virus 2, MT4
How it was run: (§2)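 MT-4 cells were infected with HIV-1 (strain HTLV-IIIB/LAI) or HIV-2 (strain LAV-2 ROD) and exposed to compound. IC50 is the concentration that inhibited HIV-induced cytopathicity by 50%. Values are means of two separate experiments.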

[6] = system: Mammalian orthoreovirus 1; experiment: Concentration required to inhibit reovirus-1 induced cytopathicity in Vero cells by 50%; assay type: functional, organism-based; details: Mammalian orthoreovirus 1, Vero; how it was run: as §1
[7] = system: Human alphaherpesvirus 2; experiment: Concentration required to inhibit HSV-2(G) induced cytopathicity in E6SM cells by 50%; details: Human alphaherpesvirus 2, E6SM
[8] = system: HEL; experiment: Minimum cytotoxic concentration required to cause a microscopically detectable alteration of normal cell morphology in HEL cells; assay type: functional, Homo sapiens
[9] = system: Poliovirus 1; experiment: Concentration required to inhibit Polio-1 induced cytopathicity in HeLa cells by 50%; assay type: functional, organism-based; details: Enterovirus C
[10] = system: Human alphaherpesvirus 1; experiment: Concentration required to inhibit HSV-1 TK-(B2006) induced cytopathicity in E6SM cells by 50%; details: Human alphaherpesvirus 1, E6SM
[11] = system: Coxsackievirus; experiment: Concentration required to inhibit Coxsackie induced cytopathicity in HeLa cells by 50%; assay type: functional, organism-based; how it was run: as §1
[12] = system: HeLa; experiment: Minimum cytotoxic concentration required to cause a microscopically detectable alteration of normal cell morphology in HeLa cells; assay type: functional, Homo sapiens
How it was run: (§3)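 Uninfected E6SM, HeLa or Vero cells were exposed to compound and examined by microscopy. MCC is the lowest concentration causing a detectable alteration of normal cell morphology.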

[13] = system: Vero; experiment: Minimum cytotoxic concentration required to cause a microscopically detectable alteration of normal cell morphology in Vero cells; assay type: functional, Chlorocebus sabaeus; how it was run: as §3
[14] = system: Human immunodeficiency virus 2; experiment: Concentration required to inhibit by 50% syncytium formation between MOLT-4 cells and HIV-2 (ROD) infected HUT-78 cells; assay type: functional, organism-based; details: Human immunodeficiency virus 2, MOLT-4
How it was run: (§4)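 Uninfected MOLT-4 cells were co-cultured with HUT-78 cells chronically infected with HIV-1 (IIIB) or HIV-2 (ROD), in the presence of compound. The end point was syncytium formation, and IC50 is the concentration giving 50% inhibition. Values are means of two separate experiments.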

[15] = system: Human betaherpesvirus 5; experiment: Concentration required to inhibit HCMV(AD169) induced cytopathicity in HEL cells by 50%; assay type: functional, organism-based; details: Human betaherpesvirus 5, HEL; how it was run: as §1
[16] = system: Human betaherpesvirus 5; experiment: Concentration required to inhibit HCMV(Davis) induced cytopathicity in HEL cells by 50%; assay type: functional, organism-based; details: Human betaherpesvirus 5, HEL; how it was run: as §1
[17] = system: Human immunodeficiency virus 1; experiment: Concentration required to inhibit HIV-1 induced cytopathicity in MT-4 cells by 50%; assay type: functional, organism-based; details: Human immunodeficiency virus 1, MT4; how it was run: as §2
[18] = system: Vesicular stomatitis virus; experiment: Concentration required to inhibit vesicular stomatitis induced cytopathicity in E6SM cells by 50%; assay type: functional, organism-based
[19] = system: Human respirovirus 3; experiment: Concentration required to inhibit parainfluenza-3 induced cytopathicity in Vero cells by 50%; assay type: functional, organism-based; details: Human respirovirus 3, Vero; how it was run: as §1
[20] = system: Human immunodeficiency virus 1; experiment: Inhibitory concentration required to inhibit HIV-induced cytopathicity in CEM-4 cells by 50% based in the MTT assay; Not active; assay type: functional, organism-based
[21] = system: MT4; experiment: Concentration required to reduce the viability of mock-infected MT-4 cells by 50%; assay type: functional; details: Homo sapiens
How it was run: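 Mock-infected MT-4 cells were exposed to compound. CC50 is the concentration that reduced cell viability by 50%. Values are means of two separate experiments.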

[22] = system: Vaccinia virus; experiment: Concentration required to inhibit Vaccinia induced cytopathicity in E6SM cells by 50%; assay type: functional, organism-based; details: Orthopoxvirus vaccinia
[23] = system: E6SM; experiment: Minimum cytotoxic concentration required to cause a microscopically detectable alteration of normal cell morphology in E6SM cells; assay type: functional, Homo sapiens; how it was run: as §3
[24] = system: Sindbis virus; experiment: Concentration required to inhibit Sindbis induced cytopathicity in Vero cells by 50%; assay type: functional, organism-based; how it was run: as §1
[25] = system: Junin virus; experiment: Concentration required to inhibit Junin induced cytopathicity in Vero cells by 50%; assay type: functional, organism-based; details: Mammarenavirus juninense
[26] = system: Human immunodeficiency virus 1; experiment: Concentration required to inhibit by 50% syncytium formation between MOLT-4 cells and HIV-1(IIIB); assay type: functional, organism-based; details: Human immunodeficiency virus 1, MOLT-4; how it was run: as §4

Row | Structure (SMILES) | IC50 [1] | IC50 [2] | IC50 [3] | CC50 [4] | IC50 [5] | IC50 [6] | IC50 [7] | MMC [8] | IC50 [9] | IC50 [10] | IC50 [11] | MMC [12] | MMC [13] | IC50 [14] | IC50 [15] | IC50 [16] | IC50 [17] | IC50 [18] | IC50 [19] | IC50 [20] | further results
1 | CCCCCCCCCCCCSCCCCCCCCCCCCC(=O)NCCCCCCCCCCC(=O)[O-].[Na+] | > 200 µg/mL | > 50 µg/mL | > 200 µg/mL | 37 µg/mL | 47 µg/mL | > 200 µg/mL | > 200 µg/mL | >50 µg/mL | > 200 µg/mL | > 200 µg/mL | > 200 µg/mL | >200 µg/mL | >200 µg/mL | 150 µg/mL | > 50 µg/mL | 35 µg/mL | 20 µg/mL | > 200 µg/mL | > 200 µg/mL | Not Active | CC50 [21]: 136 µg/mL; IC50 [22]: > 200 µg/mL; MMC [23]: >200 µg/mL; IC50 [24]: > 200 µg/mL; IC50 [25]: > 50 µg/mL; IC50 [26]: 50 µg/mL
2 | CCCCCCCCCCCCSCCCCCCCCCCCCCCCCCCCCCCCCCCCCCCCCCCCCCCCCC(=O)NCCCCCCCCCCC(=O)[O-].[Na+] | > 200 µg/mL | > 50 µg/mL | > 100 µg/mL | > 50 µg/mL | 1.3 µg/mL | > 200 µg/mL | 20 µg/mL | >50 µg/mL | > 200 µg/mL | > 100 µg/mL | > 200 µg/mL | >200 µg/mL | >200 µg/mL | 50 µg/mL | 40 µg/mL | 15 µg/mL | 5 µg/mL | > 100 µg/mL | > 200 µg/mL | Not Active | CC50 [21]: > 250 µg/mL; IC50 [22]: > 100 µg/mL; MMC [23]: 200 µg/mL; IC50 [24]: > 200 µg/mL; IC50 [25]: > 50 µg/mL; IC50 [26]: 30 µg/mL
3 | CCCCCCCCCCCCSCCCCC(=O)NCCCCCCCCCCC(=O)NCCC(=O)[O-].[Na+] | > 200 µg/mL | 43 µg/mL | 40 µg/mL | > 300 µg/mL | 27 µg/mL | > 200 µg/mL | 20 µg/mL | >50 µg/mL | > 200 µg/mL | 70 µg/mL | > 200 µg/mL | >200 µg/mL | >200 µg/mL | 6 µg/mL | 30 µg/mL | 23 µg/mL | 6 µg/mL | > 200 µg/mL | > 200 µg/mL | Not Active | CC50 [21]: > 250 µg/mL; IC50 [22]: > 200 µg/mL; MMC [23]: 400 µg/mL; IC50 [24]: > 200 µg/mL; IC50 [25]: 50 µg/mL; IC50 [26]: 30 µg/mL
